Experimental data reported in ChEMBL document CHEMBL1148217, “Potential antipsoriatic avarol derivatives as antioxidants and inhibitors of PGE(2) generation and proliferation in the HaCaT cell line” (J Nat Prod, 2004).

Experiments:
[1] = system: Neutrophil; experiment: Inhibition of TPA-induced ROS production in human neutrophils by chemiluminescence; format: functional, cell-based
[2] = system: HaCaT; experiment: Inhibition of PGE2 production in human HaCaT cells at 5 uM after 24 hrs by RIA; format: functional
[3] = system: Radical scavenging activity; experiment: Antioxidant activity assessed as DPPH free radical scavenging activity after 30 mins by assay in solution
[4] = Antiproliferative activity against human HaCaT cells assessed as [3H]thymidine incorporation at 5 uM after 24 hrs; format: cell-based
[5] = system: Neutrophil; experiment: Inhibition of TPA-induced ROS production in human neutrophils at 5 uM by chemiluminescence; format: functional
[6] = system: HaCaT; experiment: Antiproliferative activity against human HaCaT cells assessed as [3H]thymidine incorporation after 24 hrs; format: cell-based
How it was run: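 HaCaT keratinocytes were grown in DMEM with 10% FCS, penicillin and streptomycin at 37 °C and 5% CO₂. Cells were seeded at 4 × 10⁴/well for 24 h, then the medium was replaced and compounds or vehicle (1% EtOH) added for 24 h. Cells were pulsed 6 h with methyl-³H-thymidine (1 µCi/mL), and incorporation was counted by scintillation. %I at 5 µM; IC₅₀ from ≥4 concentrations (n = 6); mean ± SEM.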

[7] = system: HaCaT; experiment: Cytotoxicity against human HaCaT cells assessed as plasma membrane integrity damage at 5 uM; format: cell-based
How it was run: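 Membrane damage in treated HaCaT keratinocytes was measured as LDH leakage into the culture medium, read as A550nm (mU), with compounds at 5 µM. Results are mean ± SEM; ANOVA followed by Dunnett's t-test.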

[8] = system: HaCaT; experiment: Inhibition of PGE2 production in human HaCaT cells after 24 hrs by RIA; format: functional, cell-based

IC50 [1] [nM]	IC50 [3] [nM]	SMILES	inhibition at 5 µM [2] [%]	inhibition at 24 h, 5 µM [4] [%]	inhibition at 5 µM [5] [%]	IC50 [6] [nM]	Activity [7] [%]	IC50 [8] [nM]
3600	18000	CC1=CCC[C@H]2[C@](C)(Cc3cc(O)ccc3O)[C@@H](C)CC[C@]12C [AVAROL]	4.9	18.9	71.7			
1000		COc1cc2ccc(=O)oc2c(O)c1O [FRAXETIN]			76.4			
		CNC1=CC(=O)C(C[C@]2(C)[C@@H](C)CC[C@]3(C)C(C)=CCC[C@@H]23)=CC1=O	54.8	33.5	37.8			
		O=C1c2c(O)cccc2Cc2cccc(O)c21 [ANTHRALIN]		73.8	31.2	2900	59	
		CC1=CCC[C@H]2[C@](C)(CC3=CC(=O)C(NCCc4c[nH]c5ccccc45)=CC3=O)[C@@H](C)CC[C@]12C	50.4	36.7	26.7			
		CS(=O)(=O)Nc1ccc([N+](=O)[O-])cc1OC1CCCCC1 [NS-398]	93.8					10
		CC1=CCC[C@H]2[C@](C)(CC3=CC(=O)C=C(NCCc4c[nH]c5ccccc45)C3=O)[C@@H](C)CC[C@]12C	47.1	33.3	25.2			
